Activity calls are given as the source filed them. No cut-off for these calls is given here.
How the values were obtained:
RAW264.7 [1] = test: Inhibition of LPS-induced nitric oxide production in mouse RAW264.7 cells preincubated for 2 hrs followed by LPS-stimulation and measured after 12 hrs by Griess assay; assay type: functional, cell-based
Summary of the method: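 RAW264.7 cells seeded at 2 × 10^5 cells/well and preincubated 24 h, then treated 2 h with test compounds from 40 to 0.5 μM, then stimulated with LPS (1 μg/mL) for 12 h. Supernatant spun at 16 000 rpm for 20 min, mixed with Griess reagent (0.1% naphthyl ethylenediamine dihydrochloride, 1% sulfanilamide, 2% phosphoric acid) for 10 min at rt, read at 540 nm. Means of three independent experiments.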

RAW264.7 [2] = test: Antiinflammatory activity in mouse RAW264.7 cells assessed as inhibition of LPS-induced IL-1beta production preincubated for 2 hrs followed by LPS-stimulation and measured after 12 hrs by ELISA; assay type: functional, cell-based
Summary of the method: (§1)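 Cells seeded at 2 × 10^5 cells/well and preincubated 24 h. They were pretreated 2 h with compound, then given LPS (1 μg/mL) for 12 h. IL-1β and IL-6 in the culture medium were measured by ELISA. Data are mean ± SD (n = 3), analysed by one-way ANOVA with Tukey's test against the LPS-only group.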

RAW264.7 [3] = test: Antiinflammatory activity in mouse RAW264.7 cells assessed as inhibition of LPS-induced COX2 expression at 5 to 10 uM preincubated for 2 hrs followed by LPS-stimulation and measured after 12 hrs by Western blot analysis; assay type: functional, cell-based
Summary of the method: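 After 2 h compound pretreatment and 12 h LPS (1 μg/mL), cells were lysed in 20 mM Tris HCl pH 7.4 with protease inhibitors, and protein was quantified. Lysates were run on SDS-PAGE, transferred to PVDF, and blocked in PBS/0.1% Tween 20/5% skim milk for 1 h at rt. Blots were probed overnight at 4 °C for COX-2 and β-actin, developed by chemiluminescence, and bands quantified by densitometry. Mean ± SD, n = 3.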

RAW264.7 [4] = test: Antiinflammatory activity in mouse RAW264.7 cells assessed as inhibition of LPS-induced IL-6 production preincubated for 2 hrs followed by LPS-stimulation and measured after 12 hrs by ELISA; assay type: functional, cell-based; summary of the method: as §1
[5] = target: Transcription factor p65 (Mus musculus) (UniProt Q04207); test: Inhibition of NFkappaB p65 nuclear translocation in LPS-stimulated mouse RAW264.7 cells at 5 to 10 uM preincubated for 2 hrs followed by LPS-stimulation and measured after 12 hrs by DAPI staining based fluorescence microscopic analysis; assay type: cell-based
Summary of the method: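 Cells were fixed in 4% paraformaldehyde for 20 min and permeabilized with 0.2% Triton X-100 for 30 min. After 5% BSA block for 1 h, they were given anti-p65 primary overnight at 4 °C, then Alexa Fluor 594 secondary (1:500) for 1 h at rt. DAPI (5 μg/mL) was applied 30 min at 37 °C. Imaging used fluorescence microscopy, ex/em 590/617 nm for p65 and 360/450 nm for DAPI.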

Sequence of Transcription factor p65 (Mus musculus) (Q04207 whole entry): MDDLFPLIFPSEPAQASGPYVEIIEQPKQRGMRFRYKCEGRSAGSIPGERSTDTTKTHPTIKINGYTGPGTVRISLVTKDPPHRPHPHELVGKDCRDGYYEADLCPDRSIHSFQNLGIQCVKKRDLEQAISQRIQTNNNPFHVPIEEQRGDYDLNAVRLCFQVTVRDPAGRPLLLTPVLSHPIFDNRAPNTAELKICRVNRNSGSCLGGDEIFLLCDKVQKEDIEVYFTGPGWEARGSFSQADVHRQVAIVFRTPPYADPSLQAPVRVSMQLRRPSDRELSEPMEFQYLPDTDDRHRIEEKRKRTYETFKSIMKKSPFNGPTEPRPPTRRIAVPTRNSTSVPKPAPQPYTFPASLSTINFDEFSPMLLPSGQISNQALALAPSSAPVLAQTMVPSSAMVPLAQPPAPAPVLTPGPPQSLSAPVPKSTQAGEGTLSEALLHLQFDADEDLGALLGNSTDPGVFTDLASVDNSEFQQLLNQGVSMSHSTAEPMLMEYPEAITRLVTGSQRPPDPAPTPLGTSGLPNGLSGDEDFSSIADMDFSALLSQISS

| SMILES | IC50 (RAW264.7 [1]) [µM] | further results |
| --- | --- | --- |
| CCC/C=C/C=C\CCc1cc(O)c([C@@H]2O[C@H](CO)[C@@H](O)[C@H](O)[C@H]2O)c(O)c1C(=O)OC | > 40 | – |
| CCC/C=C/C=C\CCc1cc(O)cc(O)c1 | 28 | – |
| CCC/C=C/C=C\CCc1cc(O)c([C@@H]2O[C@H](CO)[C@@H](O)[C@H](O)[C@H]2O)c(O)c1 | > 40 | – |
| CCC/C=C/C=C/CCc1cc(O)c([C@@H]2O[C@H](CO)[C@@H](O)[C@H](O)[C@H]2O)c(O)c1 | > 40 | – |
| C/C=C/C=C/CCc1cc(O)c([C@@H]2O[C@H](CO)[C@@H](O)[C@H](O)[C@H]2O)c(O)c1C(=O)OC | > 40 | – |
| CCC/C=C\C=C\CCc1cc(O)c([C@@H]2O[C@H](CO)[C@@H](O)[C@H](O)[C@H]2O)c(O)c1 | 30 | – |
| CC/C=C/C=C/CCc1cc(O)c([C@@H]2O[C@H](CO)[C@@H](O)[C@H](O)[C@H]2O)c(O)c1C(=O)OC | 19 | – |
| CCC/C=C/C=C/CCc1cc(O)c([C@@H]2O[C@H](CO)[C@@H](O)[C@H](O)[C@H]2O)c(O)c1C(=O)OC | > 40 | – |

Stronger by IC50 (RAW264.7 [1]), values ahead:

| IC50 (RAW264.7 [1]) [µM] | SMILES | further results |
| --- | --- | --- |
| 15 | CCC/C=C/C=C/CCc1cc(O)c([C@@H]2O[C@H](CO)[C@@H](O)[C@H](O)[C@H]2O)c(O)c1C(=O)OCC | – |
| 6 | CCC/C=C/C=C/CCc1cc(O)cc(O)c1 | inhibition (RAW264.7 [2]): Dose-dependent effect; inhibition (RAW264.7 [3]): Active; inhibition (RAW264.7 [4]): Dose-dependent effect; inhibition [5]: Active |
| 14 | CCC/C=C\C=C\CCc1cc(O)c([C@@H]2O[C@H](CO)[C@@H](O)[C@H](O)[C@H]2O)c(O)c1C(=O)OC | – |
| 9.9 | CCC/C=C/C=C/CCc1cc(O)cc(O)c1C(=O)O | – |
| 17 | CCC/C=C/C=C/C1Cc2cc(O)cc(O)c2C(=O)O1 (configuration not stated) | – |

Source: ChEMBL document CHEMBL4316645, “Phenolic C-Glycosides and Aglycones from Marine-Derived Aspergillus sp. and Their Anti-Inflammatory Activities” (J Nat Prod, 2019)
